Active and inactive are the calls of the source. No cut-off for these calls is given here.
Experiments:
[1] = test system: Rattus norvegicus; experiment: Minimum effective dose at which significant increase in uterine weight/body weight in rat was determined (in vivo); assay type: functional; settings: read-out: MED
In short: (§1)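 In 75-day OVX Sprague–Dawley rats dosed orally for 4 days, beginning 2 weeks post-ovariectomy with 5–6 rats per group, whole uteri were weighed the morning after fasting. MED is the lowest dose giving a significant (p≤0.05) rise in uterine weight/body weight, expressed as % increase over OVX controls ±SE.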

[2] = test system: Rattus norvegicus; experiment: Percent protection of bone mineral density in the distal femur of OVX rat at a dose of 1 mg/kg/day; assay type: functional
In short: (§2)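 OVX Sprague–Dawley rats (6-month old, or 75-day old in one case) were dosed orally each day for 35 days, starting 4 days after ovariectomy. Digitized X-rays of the right distal femoral metaphysis gave BMD. % protection = (test − OVX)/(sham − OVX) × 100, reported ±SE.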

[3] = test system: Rattus norvegicus; experiment: Percent protection of bone mineral density in the distal femur of OVX rat at a dose of 10 mg/kg/day; assay type: functional; in short: as §2
[4] = test system: Rattus norvegicus; experiment: Percent protection of bone mineral density in the distal femur of OVX rat at a dose of 0.1 mg/kg/day; assay type: functional; in short: as §2
[5] = test system: Rattus norvegicus; experiment: Percent decrease in serum cholesterol relative to OVX control at 10 mg/kg in rat was determined (in vivo); assay type: functional
In short: (§3)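 OVX Sprague–Dawley rats (75 days old), 5–6 per group, dosed once daily by oral gavage for 4 consecutive days, starting 14 days after ovariectomy. Vehicle was 20% β-hydroxycyclodextrin at 1 mL/kg, or 1.5% carboxymethylcellulose in some cases. Rats were fasted after the last dose and bled by cardiac puncture next morning.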

[6] = test system: Rattus norvegicus; experiment: Minimum effective dose at which significant increase in uterine eosinophil peroxidase (EPO) activity in rat was determined (in vivo); assay type: functional; settings: read-out: MED
[7] = test system: Rattus norvegicus; experiment: Percent protection of bone mineral density in the distal femur of OVX rat at a dose of 0.01 mg/kg/day; assay type: functional; in short: as §2
[8] = test system: Rattus norvegicus; experiment: Dose required to reduce serum cholesterol by 50% relative to OVX controls was determined (in vivo); assay type: functional; in short: as §3
[9] = test system: Rattus norvegicus; experiment: Percent decrease in serum cholesterol relative to OVX control at 1 mg/kg in rat; assay type: functional; in short: as §3
[10] = test system: Rattus norvegicus; experiment: Percent decrease in serum cholesterol relative to OVX control at 0.1 mg/kg in rat was determined (in vivo); assay type: functional; in short: as §3
[11] = test system: Rattus norvegicus; experiment: Minimum effective dose at which significant increase in uterine weight/body weight in rat was determined (in vivo); expressed as % increase relative to ovariectomized (OVX) controls; assay type: functional; in short: as §1
[12] = test system: MCF7; experiment: Inhibition of MCF-7 cell proliferation stimulated by 10e-[…] M 17-beta-estradiol; Not active at the doses tested; assay type: functional, cell-based, Homo sapiens
[13] = test system: Rattus norvegicus; experiment: Eosinophil peroxidase activity expressed as Vmax was determined in rat (in vivo) Eosinophil peroxidase activity expressed as Vmax was determined in rat (in vivo); assay type: functional; design: unit not given here
[14] = biological target: T1, Estrogen receptor (Homo sapiens, UniProt Q92731+P03372); settings: mcf7
[15] = test system: Rattus norvegicus; experiment: Percent decrease in serum cholesterol relative to OVX control at 1.0 mg/kg in rats; assay type: functional; in short: as §3
[16] = test system: Rattus norvegicus; experiment: Percent decrease in serum cholesterol relative to OVX control at 0.1 mg/kg in rats; assay type: functional; in short: as §3
[17] = biological target: T1, Estrogen receptor; experiment: In vitro relative binding affinity by competition with [3H]17-beta-estradiol for estrogen receptor in MCF-7 cell lysate; Not active at the doses tested; assay type: cell-based
In short: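 Human MCF-7 cell lysate (0.5–1.0 mg/mL total protein) incubated 18 h at 4 °C with 0.5 nM [3H]17β-estradiol and serial dilutions of test compound. Unbound radioligand removed with dextran/charcoal and centrifugation; bound label in the supernatant counted by scintillation. RBA = IC50(17β-estradiol)/IC50(test compound) × 100.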

IC50 [14] | relative binding affinity (RBA) [17] | SMILES | minimal effective dose [1] | Protection [2] | Protection [3] | Protection [4] | Decrease [5] | minimal effective dose [6] | Protection [7] | ED50 [8] | Decrease [9] | Decrease [10] | Increase [11] | IC50 [12] | Eosinophil peroxidase activity (Vmax) [13] | Decrease [15] | Decrease [16]
 |  | O=C(c1ccc(OCCN2CCCCC2)cc1)c1c(-c2ccc(O)cc2)sc2cc(O)ccc12 [RALOXIFENE] | 0.1 mg/kg | 57.7% | 53.8% | 50% | 74% | > 10 mg/kg | 9.6% | 0.2 mg/kg | 66.7% | 44.9% | 23.5% |  |  |  | 
 |  | Cl.O=C(c1ccc(OCCN2CCCCC2)cc1)c1c(-c2ccc(Cl)cc2)sc2ccccc12 |  |  |  |  |  |  |  |  |  |  |  | Not Active |  |  | 
 |  | C=Cc1ccc(-c2sc3cc(O)ccc3c2C(=O)c2ccc(OCCN3CCCCC3)cc2)cc1 | 0.1 mg/kg |  |  |  | 49.7% | 1 mg/kg |  | 10 mg/kg | 41.5% | -7% | 26.9% |  | 48 |  | 
0.3 nM |  | O=C(c1ccc(OCCN2CCCCC2)cc1)c1c(-c2ccc(O)c(F)c2)sc2cc(O)ccc12 | 0.1 mg/kg | 68% | 69.8% | 34.1% | 55.3% | > 10 mg/kg | 34.5% | 0.4 mg/kg | 59.2% | 45.9% | 34.3% |  |  |  | 
100 nM |  | CCSCc1ccc(-c2sc3cc(O)ccc3c2C(=O)c2ccc(OCCN3CCCCC3)cc2)cc1 | 1 mg/kg |  |  |  | 63% | 1 mg/kg |  | 2.5 mg/kg | 40.1% | 21.7% | 30.5% |  | 36.9 |  | 
 |  | CC(C)c1sc2cc(O)ccc2c1C(=O)c1ccc(OCCN2CCCCC2)cc1 | > 10 mg/kg |  |  |  | 35% | > 10 mg/kg |  | > 10 mg/kg |  |  |  |  |  | 30.5% | 12.4%
 |  | Cc1sc2cc(O)ccc2c1C(=O)c1ccc(OCCN2CCCCC2)cc1 | > 10 mg/kg |  |  |  | 62.9% | > 10 mg/kg |  | 1.8 mg/kg |  |  |  |  |  | 53.8% | 8.3%
 |  | CSc1ccc(-c2sc3cc(O)ccc3c2C(=O)c2ccc(OCCN3CCCCC3)cc2)cc1 | 1 mg/kg |  |  |  | 75.3% | 1 mg/kg |  | 0.9 mg/kg | 51.5% | 27.7% | 50.2% |  | 37.5 |  | 
 |  | COC(=O)c1ccc(-c2sc3cc(O)ccc3c2C(=O)c2ccc(OCCN3CCCCC3)cc2)cc1 | 1 mg/kg |  |  |  | 56.1% | 10 mg/kg |  | 3.8 mg/kg | 42.1% | 23.8% | 37.2% |  | 13.2 |  | 
 |  | COC(=O)c1ccc2c(C(=O)c3ccc(OCCN4CCCCC4)cc3)c(-c3ccc(O)cc3)sc2c1.Cl | 0.1 mg/kg | 17% | 43.9% | -10% | 61% | > 10 mg/kg |  | 2.8 mg/kg | 42.8% | 13.8% | 37.5% |  |  |  | 
300 nM | inactive | Cc1ccc2c(C(=O)c3ccc(OCCN4CCCCC4)cc3)c(-c3ccc(O)cc3)sc2c1.Cl | 1 mg/kg |  |  |  | 21.6% | > 10 mg/kg |  | > 10 mg/kg | 33.9% | 16.9% | 23.9% |  |  |  | 
3.2 nM |  | O=C(c1ccc(OCCN2CCCCC2)cc1)c1c(-c2cccc(O)c2)sc2cc(O)ccc12 | > 10 mg/kg | 79.7% | 44.2% | -30.9% |  | > 10 mg/kg |  | 0.8 mg/kg |  |  |  |  |  |  | 
2 nM |  | O=C(c1ccc(OCCN2CCCCC2)cc1)c1c(-c2ccc(O)c3ccccc23)sc2cc(O)ccc12 | 0.1 mg/kg | 82.5% |  | 42.3% | 59.9% | 0.1 mg/kg | 35.9% | 1.2 mg/kg |  |  | 59.6% |  | 29.4 | 54.7% | 31.6%
 |  | O=C(c1ccc(OCCN2CCCCC2)cc1)c1c(C2CCCC2)sc2cc(O)ccc12 | > 10 mg/kg |  |  |  | 69.6% | > 10 mg/kg |  | 1.2 mg/kg |  |  |  |  |  | 55.6% | 18.4%
 |  | O=C(c1ccc(OCCN2CCCCC2)cc1)c1c2ccc(O)cc2sc1[C@H]1CC[C@H](O)CC1 | 0.1 mg/kg | 61.3% | 67.4% | 17% | 60.4% | > 10 mg/kg |  | 1 mg/kg |  |  | 46.7% |  |  | 41.1% | 48.7%
10 nM |  | CCCCc1ccc(-c2sc3cc(O)ccc3c2C(=O)c2ccc(OCCN3CCCCC3)cc2)cc1 | > 10 mg/kg |  |  |  | 72% | 10 mg/kg |  | 2.3 mg/kg | 14.5% | 21.3% |  |  | 20.8 |  | 
 |  | C[C@]12CC[C@@H]3c4ccc(O)cc4CC[C@H]3[C@@H]1CC[C@@H]2O [ESTRADIOL] |  |  |  |  |  |  |  |  |  |  |  | Not Active |  |  | 
 |  | O=C(c1ccc(OCCN2CCCCC2)cc1)c1c(C2CCCCC2)sc2cc(O)ccc12 | 1 mg/kg |  |  |  | 61.7% | > 10 mg/kg |  | 2.1 mg/kg |  |  | 30.2% |  |  | 52.9% | -0.1%
100 nM |  | Cc1cc(-c2sc3cc(O)ccc3c2C(=O)c2ccc(OCCN3CCCCC3)cc2)cc(C)c1O | 1 mg/kg |  |  |  | 69.1% | 1 mg/kg |  | 1.8 mg/kg | 40.2% | 23.1% | 33.8% |  | 40.8 |  | 
 |  | CCc1sc2cc(O)ccc2c1C(=O)c1ccc(OCCN2CCCCC2)cc1 | 10 mg/kg |  |  |  | 31.1% | > 10 mg/kg |  |  |  |  | 55.03% |  |  | 26.5% | 4.4%

SMILES | IC50 [14] | relative binding affinity (RBA) [17] | minimal effective dose [1] | Protection [2] | Protection [3] | Protection [4] | Decrease [5] | minimal effective dose [6] | Protection [7] | ED50 [8] | Decrease [9] | Decrease [10] | Increase [11] | IC50 [12] | Eosinophil peroxidase activity (Vmax) [13] | Decrease [15] | Decrease [16]
O=C(c1ccc(OCCN2CCCCC2)cc1)c1c(-c2ccsc2)sc2cc(O)ccc12 | 10 nM |  | 10 mg/kg |  |  |  | 31.8% | > 10 mg/kg |  | > 10 mg/kg |  |  |  |  |  |  | 0.6%
O=C(c1ccc(OCCN2CCCCC2)cc1)c1c(-c2ccncc2)sc2cc(O)ccc12 | 100 nM |  | 1 mg/kg |  |  |  | 47.6% | > 10 mg/kg |  | 14.6 mg/kg |  |  | 33.3% |  |  | 24% | 7.2%
O=C(c1ccc(OCCN2CCCCC2)cc1)c1c(-c2cc[n+]([O-])cc2)sc2cc(O)ccc12 | 100 nM |  | > 10 mg/kg |  |  |  | 42.6% | > 10 mg/kg |  | > 10 mg/kg |  |  |  |  |  | 1.8% | -16.6%
O=C(c1ccc(OCCN2CCCCC2)cc1)c1c(-c2cccc3ccccc23)sc2cc(O)ccc12 | 0.8 nM |  | > 10 mg/kg |  |  |  | 67.8% | > 10 mg/kg |  | 0.5 mg/kg |  |  |  |  |  | 53.9% | 40.1%
O=C(c1ccc(OCCN2CCCCC2)cc1)c1c(-c2ccc(-c3ccccc3)cc2)sc2cc(O)ccc12 | 100 nM |  | 0.1 mg/kg |  |  |  | 68.5% | 1 mg/kg |  | 2.4 mg/kg | 37% | 12.9% | 50.3% |  | 25.4 |  | 

From ChEMBL document CHEMBL1130160 (J Med Chem, 1997)
